Data published in ChEMBL document CHEMBL4665898, “Semisynthetic Analogs of the Antibiotic Fidaxomicin-Design, Synthesis, and Biological Evaluation” (ACS Med Chem Lett, 2020).
≈ marks a conversion by molar mass, not a printed value.

Assays:
Clostridioides difficile [1] = assay: Antibacterial activity against Clostridium difficile BAA-1805 incubated for 46 hrs in anaerobic condition by CLSI-based broth microdilution assay; format: functional
Clostridioides difficile [2] = assay: Antibacterial activity against Clostridium difficile ATCC 43255 incubated for 46 hrs in anaerobic condition by CLSI-based broth microdilution assay; format: functional
Clostridioides difficile [3] = assay: Antibacterial activity against Clostridium difficile ATCC 9689 incubated for 46 hrs in anaerobic condition by CLSI-based broth microdilution assay; format: functional; details: ATCC 9689 = DSM 1296
Clostridioides difficile [4] = assay: Antibacterial activity against Clostridium difficile 5680 incubated for 46 hrs in anaerobic condition by CLSI-based broth microdilution assay; format: functional
Bacillus subtilis = assay: Antibacterial activity against Bacillus subtilis DSM3256 incubated overnight by broth dilution method; format: functional
Summary of the method: (§1)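 Strains pre-grown overnight at 37 °C on Mueller Hinton II agar; CLSI broth dilution, inoculum about 7.5 × 10^5 CFU/well. Compounds taken from 1.0 mg/mL stocks in 50 % methanol/H2O, diluted in H2O as 2-fold series. Plates held at 37 °C overnight; MIC read visually as lowest concentration with no growth.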

Staphylococcus aureus = assay: Antibacterial activity against Staphylococcus aureus ATCC 29213 incubated overnight by broth dilution method; format: functional; summary of the method: as §1
Clostridioides difficile [5] = assay: Antibacterial activity against Clostridium difficile 8260 incubated for 46 hrs in anaerobic condition by CLSI-based broth microdilution assay; format: functional
Clostridioides difficile [6] = assay: Antibacterial activity against Clostridium difficile ATCC 700057 incubated for 46 hrs in anaerobic condition by CLSI-based broth microdilution assay; format: functional
Clostridioides difficile [7] = assay: Antibacterial activity against Clostridium difficile BAA-1875 incubated for 46 hrs in anaerobic condition by CLSI-based broth microdilution assay; format: functional
Clostridioides difficile [8] = assay: Antibacterial activity against Clostridium difficile 8282 incubated for 46 hrs in anaerobic condition by CLSI-based broth microdilution assay; format: functional
Clostridioides difficile [9] = assay: Antibacterial activity against Clostridium difficile 8290 incubated for 46 hrs in anaerobic condition by CLSI-based broth microdilution assay; format: functional
[10] = test system: Mycobacterium tuberculosis; assay: Antimycobacterial activity against recombinant Mycobacterium tuberculosis H37Rv expressed in green fluorescence protein by measuring increase in fluorescence after 10 days in presence of middlebrook 7H9/OADC medium by GFP reporter gene assay; format: functional; details: 240 h, time 10 day
Clostridioides difficile [11] = assay: Antibacterial activity against Clostridium difficile 8264 incubated for 46 hrs in anaerobic condition by CLSI-based broth microdilution assay; format: functional
[12] = Aqueous solubility of the compound in phosphate buffer at pH 7 after 5 hrs by UHPLC analysis; format: physicochemical
Summary of the method: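 Solid added to 1.0 mL pH 7 phosphate buffer containing 50 µg/mL caffeine internal standard until saturated. Stirred 5 h at room temperature, passed through a 0.22 µm filter, then run on C18 UHPLC with a water/MeCN + 0.1 % HCOOH gradient. Analyte/IS peak-area ratio was converted to concentration using a linear calibration from MeOH standards at 50–500 µg/mL.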

Compound | MIC (Clostridioides difficile [1]) [µg/mL] | MIC (Clostridioides difficile [2]) [µg/mL] | MIC (Clostridioides difficile [3]) [µg/mL] | MIC (Clostridioides difficile [4]) [µg/mL] | MIC (Bacillus subtilis) [µg/mL] | MIC (Staphylococcus aureus) [µg/mL] | MIC (Clostridioides difficile [5]) [µg/mL] | MIC (Clostridioides difficile [6]) [µg/mL] | MIC (Clostridioides difficile [7]) [µg/mL] | MIC (Clostridioides difficile [8]) [µg/mL] | MIC (Clostridioides difficile [9]) [µg/mL] | MIC90 [10] [µg/mL] | MIC (Clostridioides difficile [11]) [µg/mL] | solubility at 5 h [12] [µg/mL]
CCc1c(Cl)c(OCC(=O)N2CCN(c3cc4c(cc3F)c(=O)c(C(=O)O)cn4C3CC3)CC2)c(Cl)c(O)c1C(=O)O[C@@H]1[C@@H](O)[C@@H](OC)[C@@H](OC/C2=C\C=C\C[C@H](O)/C(C)=C/[C@H](CC)[C@@H](O[C@@H]3OC(C)(C)[C@@H](OC(=O)C(C)C)[C@H](O)[C@@H]3O)/C(C)=C/C(C)=C/C[C@@H]([C@@H](C)O)OC2=O)O[C@H]1C | 0.12 (≈ 0.084 µM) | 0.03 (≈ 0.021 µM) | ≤ 0.015 | 0.12 (≈ 0.084 µM) | 32 (≈ 22.4 µM) | > 64 | 0.03 (≈ 0.021 µM) | 0.06 (≈ 0.042 µM) | 0.06 (≈ 0.042 µM) | 0.03 (≈ 0.021 µM) | 0.12 (≈ 0.084 µM) | 1 | 0.12 (≈ 0.084 µM) | –
CCc1c(Cl)c(OCCCn2cc(COCCOCCOCCOCCOCCC(=O)O)nn2)c(Cl)c(O)c1C(=O)O[C@@H]1[C@@H](O)[C@@H](OC)[C@@H](OC/C2=C\C=C\C[C@H](O)/C(C)=C/[C@H](CC)[C@@H](O[C@@H]3OC(C)(C)[C@@H](OC(=O)C(C)C)[C@H](O)[C@@H]3O)/C(C)=C/C(C)=C/C[C@@H]([C@@H](C)O)OC2=O)O[C@H]1C | – | – | – | – | – | – | – | – | – | – | – | – | – | > 2000
CCc1c(Cl)c(OCC(=O)N2CCC(O)CC2)c(Cl)c(OCC(=O)N2CCC(O)CC2)c1C(=O)O[C@@H]1[C@@H](O)[C@@H](OC)[C@@H](OC/C2=C\C=C\C[C@H](O)/C(C)=C/[C@H](CC)[C@@H](O[C@@H]3OC(C)(C)[C@@H](OC(=O)C(C)C)[C@H](O)[C@@H]3O)/C(C)=C/C(C)=C/C[C@@H]([C@@H](C)O)OC2=O)O[C@H]1C | – | – | – | – | – | – | – | – | – | – | – | – | – | 213 (≈ 159 µM)
CCOC(=O)COc1c(Cl)c(O)c(C(=O)O[C@@H]2[C@@H](O)[C@@H](OC)[C@@H](OC/C3=C\C=C\C[C@H](O)/C(C)=C/[C@H](CC)[C@@H](O[C@@H]4OC(C)(C)[C@@H](OC(=O)C(C)C)[C@H](O)[C@@H]4O)/C(C)=C/C(C)=C/C[C@@H]([C@@H](C)O)OC3=O)O[C@H]2C)c(CC)c1Cl | > 16 | > 16 | 2 (≈ 1.75 µM) | > 16 | 32 (≈ 28 µM) | 16 (≈ 14 µM) | 16 (≈ 14 µM) | 8 (≈ 6.99 µM) | 8 (≈ 6.99 µM) | 8 (≈ 6.99 µM) | 16 (≈ 14 µM) | 2 | > 16 | –
CCc1c(Cl)c(Oc2nncnn2)c(Cl)c(Oc2nncnn2)c1C(=O)O[C@@H]1[C@@H](O)[C@@H](OC)[C@@H](OC/C2=C\C=C\C[C@H](O)/C(C)=C/[C@H](CC)[C@@H](O[C@@H]3OC(C)(C)[C@@H](OC(=O)C(C)C)[C@H](O)[C@@H]3O)/C(C)=C/C(C)=C/C[C@@H]([C@@H](C)O)OC2=O)O[C@H]1C | 0.25 (≈ 0.205 µM) | 0.12 (≈ 0.0985 µM) | 0.03 (≈ 0.0246 µM) | 0.5 (≈ 0.41 µM) | – | – | 0.12 (≈ 0.0985 µM) | 0.06 (≈ 0.0493 µM) | 0.25 (≈ 0.205 µM) | 0.06 (≈ 0.0493 µM) | 0.12 (≈ 0.0985 µM) | – | 0.25 (≈ 0.205 µM) | –
O=C(O)c1cn(C2CC2)c2cc(N3CCNCC3)c(F)cc2c1=O [CIPROFLOXACIN] | – | – | – | – | – | – | – | – | – | – | – | 1 | – | –
CO[C@H]1/C=C/O[C@@]2(C)Oc3c(C)c(O)c4c(O)c(c(/C=N/N5CCN(C)CC5)c(O)c4c3C2=O)NC(=O)/C(C)=C\C=C\[C@H](C)[C@H](O)[C@@H](C)[C@@H](O)[C@@H](C)[C@H](OC(C)=O)[C@@H]1C [RIFAMPIN] | ≤ 0.015 | ≤ 0.015 | ≤ 0.015 | ≤ 0.015 | 0.25 (≈ 0.304 µM) | 0.008 (≈ 0.00972 µM) | > 16 | ≤ 0.015 | ≤ 0.015 | > 16 | ≤ 0.015 | – | ≤ 0.015 | –
